Laboratory results from ChEMBL document CHEMBL4138139, “Discovery of VU6005649, a CNS Penetrant mGlu7/8 Receptor PAM Derived from a Series of Pyrazolo[1,5-a]pyrimidines” (ACS Med Chem Lett, 2017).

Experiments:
Rattus norvegicus [1] = organism: Rattus norvegicus; assay: Displacement of [3H] Rolipram from PDE4 receptor rolipram binding site in Wistar rat brain membranes at 10 uM after 60 mins by scintillation counting method relative to control; type: cell membranes; details: Membrane
Procedure, shortened: (§1)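 Single-concentration screen at 10 μM in an outsourced profiling panel of 68 GPCRs, ion channels and transporters. Activity read out as percent inhibition of specific radioligand binding.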

[2] = biological target: Histamine H1 receptor (Homo sapiens) (UniProt P35367); assay: Displacement of [3H] pyrilamine from recombinant human H1 receptor expressed in CHOK1 cell membranes at 10 uM after 180 mins by scintillation counting method relative to control
Procedure, shortened: (§2)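 Single-concentration screen at 10 μM within a commercial lead-profiling panel of 68 GPCRs, ion channels and transporters. Activity read as percent inhibition of specific radioligand binding to each target.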

[3] = biological target: T1, Glutamate NMDA receptor (Rattus norvegicus) (UniProt P35439+Q00959+Q00960+Q00961+Q62645+Q8VHN2+Q9R1M7); assay: Displacement of [3H]-MDL-105519 from glutamate NMDA receptor glycine binding site in Wistar rat cerebral cortical membrane at 10 uM after 30 mins by scintillation counting method relative to control; procedure, shortened: as §2
[4] = biological target: Estrogen receptor (Homo sapiens) (UniProt P03372); assay: Displacement of [3H] estradiol from full length human recombinant ERalpha receptor expressed in Sf9 insect cells at 10 uM after 120 mins by scintillation counting method relative to control
[5] = biological target: T2, Metabotropic glutamate receptor 3 (Rattus norvegicus, UniProt P31422); assay: Negative allosteric modulation of rat mGlu3 receptor expressed in HEK cells harboring GIRK channel assessed as decrease in glutamate-induced thallium flux incubated for 142 secs followed by glutamate addition measured after 120 secs by Fluo4-AM dye based fluorescence assay; type: functional, cell-based
[6] = biological target: Epidermal growth factor receptor (Homo sapiens) (UniProt P00533); assay: Displacement of [125I] EGF from EGFR in human A431 cells at 10 uM after 60 mins by scintillation counting method relative to control; type: cell-based; procedure, shortened: as §1
[7] = biological target: T1, Glutamate NMDA receptor (Rattus norvegicus); assay: Displacement of [3H] CGP-39653 from NMDA in Wistar rat cerebral cortical membranes at 10 uM measured after 20 mins by scintillation counting method relative to control; procedure, shortened: as §1
[8] = biological target: Platelet-activating factor receptor (Homo sapiens) (UniProt P25105); assay: Displacement of [3H] PAF from human platelet activating factor receptor at 10 uM after 180 mins by scintillation counting method relative to control; procedure, shortened: as §1
[9] = biological target: Acetylcholine receptor subunit alpha (Homo sapiens) (UniProt P02708); assay: Displacement of [125I] alpha-Bungarotoxin from alpha1 nAChR in human rhabdomyosarcoma cell membranes at 10 uM after 120 mins by scintillation counting method relative to control; procedure, shortened: as §1
[10] = biological target: Muscarinic acetylcholine receptor M2 (Homo sapiens) (UniProt P08172); assay: Displacement of [3H] N-methylscopolamine from recombinant human M2 receptor expressed in CHOK1 cell membranes at 10 uM after 120 mins by scintillation counting method relative to control; procedure, shortened: as §1
Rattus norvegicus [11] = organism: Rattus norvegicus; assay: Displacement of [35S] ATP-alphaS from Wistar rat brain P2Y receptor at 10 uM measured after 60 mins by scintillation counting method relative to control; procedure, shortened: as §1
[12] = biological target: T1, Glutamate NMDA receptor (Rattus norvegicus); assay: Displacement of [3H] TCP from glutamate NMDA receptor phencyclidine binding site in Wistar rat cerebral cortical membrane at 10 uM after 45 mins by scintillation counting method relative to control; procedure, shortened: as §1
Rattus norvegicus [13] = organism: Rattus norvegicus; assay: Time at which total brain concentration stays above in vitro mGlu7 EC50 in rat; type: ADME, organism-based; details: in vivo
[14] = Brain to plasma partition coefficient, Kp of the compound in C57BL/6 mouse at 10 mg/kg, ip measured after 360 mins by LC-MS/MS analysis; type: ADME, organism-based; details: brain and plasma
Procedure, shortened: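 Mice given 10 mg/kg IP; time course out to 6 h with nonserial sampling of plasma and brain at each time point; Kp from brain/plasma levels.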

[15] = biological target: Cannabinoid receptor 1 (Homo sapiens) (UniProt P21554); assay: Displacement of [3H] SR141716A from recombinant human CB1 receptor expressed in rat Chem1 cell membranes at 10 uM measured after 90 mins by scintillation counting method relative to control; procedure, shortened: as §1
[16] = biological target: Metabotropic glutamate receptor 1 (Rattus norvegicus, UniProt P23385); assay: Positive allosteric modulation of rat mGlu1 receptor expressed in HEK cells assessed as increase in glutamate-induced calcium flux incubated for 142 secs followed by glutamate addition measured after 120 secs by Fluo4-AM dye based fluorescence assay; type: functional, cell-based
[17] = biological target: Melatonin receptor type 1A (Homo sapiens) (UniProt P48039); assay: Inhibition of human MT1 receptor at 10 uM relative to control; procedure, shortened: as §2
[18] = biological target: Interleukin-1 receptor type 1 (Mus musculus) (UniProt P13504); assay: Inhibition of mouse IL-1 receptor at 10 uM relative to control; procedure, shortened: as §2
[19] = biological target: Endothelin receptor type B (Homo sapiens) (UniProt P24530); assay: Displacement of [125I] endothelin-1 from recombinant human ETB receptor expressed in CHOK1 cell membranes at 10 uM after 120 mins by scintillation counting method relative to control; procedure, shortened: as §1
Mus musculus [20] = assay: Antipsychotic activity in wild-type contextual fear conditioning C57/B6 mouse model assessed as pro-cognitive effects on associative learning by measuring freezing at 50 mg/kg, ip treated 15 mins prior to training measured during 3 mins testing period (reference value: 65.5 +/- […])
[21] = biological target: Alpha-1D adrenergic receptor (Homo sapiens) (UniProt P25100); assay: Displacement of [3H] prazosin from recombinant human alpha1d receptor expressed in HEK293 cell membranes at 10 uM measured after 60 mins by scintillation counting method relative to control; procedure, shortened: as §1
Mus musculus [22] = assay: Toxicity in wild-type C57/B6 mouse assessed as sedation at 50 mg/kg, ip; type: organism-based; details: in vivo
[23] = biological target: T2, Metabotropic glutamate receptor 3; assay: Positive allosteric modulation of rat mGlu3 receptor expressed in HEK cells assessed as increase in glutamate-induced calcium flux incubated for 142 secs followed by glutamate addition measured after 120 secs by Fluo4-AM dye based fluorescence assay; type: functional, cell-based
[24] = biological target: Metabotropic glutamate receptor 2 (Rattus norvegicus, UniProt P31421); assay: Negative allosteric modulation of rat mGlu2 receptor expressed in HEK cells assessed as decrease in glutamate-induced thallium flux incubated for 142 secs followed by glutamate addition measured after 120 secs by Fluo4-AM dye based fluorescence assay; type: functional, cell-based
Cytochrome P450 3A4 = Cytochrome P450 3A4 (Homo sapiens, UniProt P08684); assay: Inhibition of CYP3A4 in human liver microsomes using midazolam as substrate preincubated for 15 mins followed by NADPH addition measured after 8 mins by LC-MS/MS analysis; type: ADME
[25] = biological target: Prostaglandin E2 receptor EP4 subtype (Homo sapiens) (UniProt P35408); assay: Displacement of [3H] prostaglandin E2 from recombinant human EP4 receptor expressed in rat Chem1 cell membranes at 10 uM measured after 120 mins by scintillation counting method relative to control; procedure, shortened: as §1
[26] = biological target: Neuropeptide Y receptor type 2 (Homo sapiens) (UniProt P49146); assay: Displacement of [125I] Peptide YY from Y2 receptor in human KAN-TS cell membrane at 10 uM after 120 mins by scintillation counting method relative to control; type: cell membranes; procedure, shortened: as §1
Rattus norvegicus [27] = organism: Rattus norvegicus; assay: Inhibition of rat kainate glutamate receptor at 10 uM relative to control; procedure, shortened: as §2
Rattus norvegicus [28] = organism: Rattus norvegicus; assay: Inhibition of rat N-type calcium channel at 10 uM relative to control; procedure, shortened: as §2

T2 sequence (P31422 whole entry): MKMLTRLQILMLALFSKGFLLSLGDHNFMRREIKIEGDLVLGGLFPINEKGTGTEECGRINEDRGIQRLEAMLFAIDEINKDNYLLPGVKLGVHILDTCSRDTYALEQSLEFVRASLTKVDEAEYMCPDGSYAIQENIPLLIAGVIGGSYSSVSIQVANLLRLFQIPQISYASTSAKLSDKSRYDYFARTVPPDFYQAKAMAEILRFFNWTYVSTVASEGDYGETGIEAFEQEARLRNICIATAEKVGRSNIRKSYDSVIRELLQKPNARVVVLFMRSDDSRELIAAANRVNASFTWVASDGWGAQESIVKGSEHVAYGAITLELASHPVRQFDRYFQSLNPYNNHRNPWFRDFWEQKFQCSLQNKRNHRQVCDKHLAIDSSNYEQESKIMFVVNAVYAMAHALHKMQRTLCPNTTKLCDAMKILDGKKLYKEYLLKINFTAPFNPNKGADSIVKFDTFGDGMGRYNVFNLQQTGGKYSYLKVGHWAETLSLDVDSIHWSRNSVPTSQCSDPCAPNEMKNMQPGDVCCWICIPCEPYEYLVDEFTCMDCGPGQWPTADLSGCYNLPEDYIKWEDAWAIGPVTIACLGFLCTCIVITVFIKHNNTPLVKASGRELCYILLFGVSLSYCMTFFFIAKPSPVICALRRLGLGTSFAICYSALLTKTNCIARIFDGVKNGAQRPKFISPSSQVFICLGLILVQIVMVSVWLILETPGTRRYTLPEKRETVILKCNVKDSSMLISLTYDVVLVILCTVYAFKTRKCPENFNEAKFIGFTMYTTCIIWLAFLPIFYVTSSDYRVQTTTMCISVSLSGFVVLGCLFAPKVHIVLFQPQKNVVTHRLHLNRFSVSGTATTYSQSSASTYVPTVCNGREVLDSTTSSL
Sequence of Prostaglandin E2 receptor EP4 subtype (Homo sapiens) (P35408 whole entry): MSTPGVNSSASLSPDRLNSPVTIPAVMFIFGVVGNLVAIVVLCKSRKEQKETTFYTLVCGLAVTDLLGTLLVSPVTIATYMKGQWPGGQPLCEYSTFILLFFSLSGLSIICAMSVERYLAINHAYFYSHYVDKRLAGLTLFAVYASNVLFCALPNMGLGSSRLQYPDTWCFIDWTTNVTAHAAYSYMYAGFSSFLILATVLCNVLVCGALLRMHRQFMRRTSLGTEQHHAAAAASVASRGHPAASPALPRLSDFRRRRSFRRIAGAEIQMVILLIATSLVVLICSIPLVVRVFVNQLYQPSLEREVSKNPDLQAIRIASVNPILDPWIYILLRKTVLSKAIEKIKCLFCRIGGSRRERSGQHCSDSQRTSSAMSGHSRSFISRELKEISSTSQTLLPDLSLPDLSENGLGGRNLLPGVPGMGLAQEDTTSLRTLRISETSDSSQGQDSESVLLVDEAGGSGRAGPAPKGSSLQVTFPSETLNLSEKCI
Sequence of Cytochrome P450 3A4 (P08684 whole entry): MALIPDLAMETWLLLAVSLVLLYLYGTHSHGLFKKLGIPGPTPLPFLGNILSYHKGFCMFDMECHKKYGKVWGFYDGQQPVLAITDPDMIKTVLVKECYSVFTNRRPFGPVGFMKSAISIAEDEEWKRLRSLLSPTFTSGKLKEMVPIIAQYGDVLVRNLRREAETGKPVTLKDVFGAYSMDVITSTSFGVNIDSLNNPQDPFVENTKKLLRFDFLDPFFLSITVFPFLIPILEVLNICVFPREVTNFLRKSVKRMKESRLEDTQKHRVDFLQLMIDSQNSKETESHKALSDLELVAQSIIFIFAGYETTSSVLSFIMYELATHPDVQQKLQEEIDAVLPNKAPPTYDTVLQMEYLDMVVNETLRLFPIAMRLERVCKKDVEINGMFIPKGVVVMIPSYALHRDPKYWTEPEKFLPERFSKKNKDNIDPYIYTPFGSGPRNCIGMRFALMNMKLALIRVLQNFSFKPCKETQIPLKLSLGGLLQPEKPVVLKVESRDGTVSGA
Sequence of Estrogen receptor (Homo sapiens) (P03372 whole entry): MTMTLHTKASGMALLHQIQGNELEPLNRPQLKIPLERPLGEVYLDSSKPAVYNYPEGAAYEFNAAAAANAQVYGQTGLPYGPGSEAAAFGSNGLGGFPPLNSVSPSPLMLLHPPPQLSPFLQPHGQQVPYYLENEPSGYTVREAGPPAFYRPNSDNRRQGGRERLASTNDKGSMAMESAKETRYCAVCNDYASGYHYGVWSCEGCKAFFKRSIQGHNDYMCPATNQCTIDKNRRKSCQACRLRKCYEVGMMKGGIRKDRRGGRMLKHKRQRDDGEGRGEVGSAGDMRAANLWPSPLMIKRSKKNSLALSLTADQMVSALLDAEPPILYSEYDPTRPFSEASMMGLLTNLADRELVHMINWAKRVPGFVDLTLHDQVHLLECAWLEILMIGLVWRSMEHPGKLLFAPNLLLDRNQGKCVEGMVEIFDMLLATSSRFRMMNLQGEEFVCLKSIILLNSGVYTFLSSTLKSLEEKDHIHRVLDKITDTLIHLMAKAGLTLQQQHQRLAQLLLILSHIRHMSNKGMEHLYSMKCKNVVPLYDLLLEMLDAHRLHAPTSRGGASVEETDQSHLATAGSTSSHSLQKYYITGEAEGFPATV
Sequence of Alpha-1D adrenergic receptor (Homo sapiens) (P25100 whole entry): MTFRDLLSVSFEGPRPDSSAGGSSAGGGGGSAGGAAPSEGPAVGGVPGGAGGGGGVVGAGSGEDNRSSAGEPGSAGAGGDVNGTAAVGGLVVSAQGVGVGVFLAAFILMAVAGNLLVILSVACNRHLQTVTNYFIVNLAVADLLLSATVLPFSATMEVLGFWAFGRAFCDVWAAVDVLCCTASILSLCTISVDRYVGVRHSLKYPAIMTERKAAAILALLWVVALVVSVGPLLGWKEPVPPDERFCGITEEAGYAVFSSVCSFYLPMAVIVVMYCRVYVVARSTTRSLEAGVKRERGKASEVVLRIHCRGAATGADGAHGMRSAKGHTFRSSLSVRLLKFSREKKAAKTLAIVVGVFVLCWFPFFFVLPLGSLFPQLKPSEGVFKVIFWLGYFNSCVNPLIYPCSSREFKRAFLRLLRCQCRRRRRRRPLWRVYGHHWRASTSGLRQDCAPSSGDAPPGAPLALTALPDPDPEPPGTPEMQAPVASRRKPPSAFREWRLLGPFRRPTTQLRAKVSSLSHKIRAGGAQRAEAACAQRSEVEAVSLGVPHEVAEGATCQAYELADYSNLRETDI
Sequence of Platelet-activating factor receptor (Homo sapiens) (P25105 whole entry): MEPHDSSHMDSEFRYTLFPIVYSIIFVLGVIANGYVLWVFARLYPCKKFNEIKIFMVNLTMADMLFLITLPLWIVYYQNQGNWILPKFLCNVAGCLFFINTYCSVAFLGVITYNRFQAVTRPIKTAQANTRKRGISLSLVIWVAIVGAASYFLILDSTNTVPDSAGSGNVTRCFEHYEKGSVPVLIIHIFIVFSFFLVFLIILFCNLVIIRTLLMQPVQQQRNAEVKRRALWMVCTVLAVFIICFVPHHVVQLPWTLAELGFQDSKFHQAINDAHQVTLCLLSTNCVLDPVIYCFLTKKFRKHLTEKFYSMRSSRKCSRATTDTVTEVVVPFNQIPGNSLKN
Sequence of Histamine H1 receptor (Homo sapiens) (P35367 whole entry): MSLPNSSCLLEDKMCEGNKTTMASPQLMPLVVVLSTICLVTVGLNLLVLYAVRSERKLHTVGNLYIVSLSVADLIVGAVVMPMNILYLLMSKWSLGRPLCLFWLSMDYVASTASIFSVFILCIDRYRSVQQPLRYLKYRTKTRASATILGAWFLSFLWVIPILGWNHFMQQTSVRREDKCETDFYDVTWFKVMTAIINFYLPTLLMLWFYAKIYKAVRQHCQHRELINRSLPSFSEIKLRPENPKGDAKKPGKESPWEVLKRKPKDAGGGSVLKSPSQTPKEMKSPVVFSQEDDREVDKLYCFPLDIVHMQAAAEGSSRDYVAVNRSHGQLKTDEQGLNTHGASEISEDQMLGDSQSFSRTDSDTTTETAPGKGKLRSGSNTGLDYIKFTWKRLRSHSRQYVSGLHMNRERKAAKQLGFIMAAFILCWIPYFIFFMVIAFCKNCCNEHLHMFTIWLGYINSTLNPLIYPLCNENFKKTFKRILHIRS
Sequence of Endothelin receptor type B (Homo sapiens) (P24530 whole entry): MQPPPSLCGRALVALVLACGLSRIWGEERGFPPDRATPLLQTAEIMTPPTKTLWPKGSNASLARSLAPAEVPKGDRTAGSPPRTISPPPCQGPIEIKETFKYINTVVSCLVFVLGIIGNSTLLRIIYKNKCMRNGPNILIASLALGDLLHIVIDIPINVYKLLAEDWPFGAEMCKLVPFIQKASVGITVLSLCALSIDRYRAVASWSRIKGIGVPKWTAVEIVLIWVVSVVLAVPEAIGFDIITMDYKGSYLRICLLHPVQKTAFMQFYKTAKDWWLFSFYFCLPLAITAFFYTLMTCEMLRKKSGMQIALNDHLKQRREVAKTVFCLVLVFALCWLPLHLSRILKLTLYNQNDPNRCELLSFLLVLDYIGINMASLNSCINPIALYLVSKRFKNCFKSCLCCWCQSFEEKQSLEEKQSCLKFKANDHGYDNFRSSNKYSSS
Sequence of Cannabinoid receptor 1 (Homo sapiens) (P21554 whole entry): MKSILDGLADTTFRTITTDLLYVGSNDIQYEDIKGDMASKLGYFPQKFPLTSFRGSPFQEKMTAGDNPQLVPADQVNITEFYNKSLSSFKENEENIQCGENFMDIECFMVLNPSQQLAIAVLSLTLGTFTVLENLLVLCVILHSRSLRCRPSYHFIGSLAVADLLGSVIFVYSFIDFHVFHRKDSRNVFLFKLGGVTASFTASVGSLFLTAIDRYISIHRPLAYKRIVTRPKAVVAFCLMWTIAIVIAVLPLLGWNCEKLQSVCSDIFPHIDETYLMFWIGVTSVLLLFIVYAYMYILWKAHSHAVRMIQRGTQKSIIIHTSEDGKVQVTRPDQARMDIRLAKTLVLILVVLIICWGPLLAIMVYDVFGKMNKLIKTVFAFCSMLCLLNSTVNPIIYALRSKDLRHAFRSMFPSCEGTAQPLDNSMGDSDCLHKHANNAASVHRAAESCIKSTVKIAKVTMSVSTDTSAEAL

## COc1ccc(-c2c(C)nn3c(C(F)(F)F)cc(C)nc23)c(F)c1F
Rattus norvegicus [1]
  inhibition: < 50%
[2]
  inhibition: < 50%
[3]
  inhibition: < 50%
[4]
  inhibition: < 50%
[5]
  IC50: > 10 µM
[6]
  inhibition: < 50%
[7]
  inhibition: < 50%
[8]
  inhibition: < 50%
[9]
  inhibition: < 50%
[10]
  inhibition: < 50%
Rattus norvegicus [11]
  inhibition: < 50%
[12]
  inhibition: < 50%
Rattus norvegicus [13]
  Time: 2 h
[14]
  Kp at 6 h: 1.1
[15]
  inhibition: < 50%
[16]
  EC50: > 10 µM
[17]
  inhibition: < 50%
[18]
  inhibition: < 50%
[19]
  inhibition: < 50%
Mus musculus [20]
  Activity: 76.8%
[21]
  inhibition: < 50%
Mus musculus [22]
  Activity: Toxic
[23]
  EC50: > 10 µM
[24]
  IC50: > 10 µM
Cytochrome P450 3A4
  IC50: > 30 µM
[25]
  inhibition: < 50%
[26]
  inhibition: < 50%
Rattus norvegicus [27]
  inhibition: < 50%
Rattus norvegicus [28]
  inhibition: < 50%
